Assay outcomes as filed in PubChem BioAssay.
CHOP inh: inhibitors of CHOP induction in ER stress response; inhibition, % at 10 µM; actives 3.8% (n = 220,000); CHO-K1 CHOP-promoter luciferase, tunicamycin-induced, 15-18 h;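 active means compounds that reduced the stress-induced luciferase reporter signal by more than about 70% of percent inhibition, limit read from the data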;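 further: 0% = tunicamycin plus vehicle and 100% = wells without tunicamycin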
UPR XBP1 act: activators of adaptive arm of unfolded protein response (XBP1); CHO-XBP1 luciferase reporter, IRE1-XBP1 UPR activation, luminescence; percent of tunicamycin response, DMSO as zero; activation, % at 20 µM; actives 0.33% (n = 330,000);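 active means versus positive control, 20 µM dose yields 30% or more activation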;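 further: 100% = tunicamycin at 10 µg/mL and 0% = DMSO only wells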
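Signal: luciferase luminescence; Assay system: CHO-XBP1 luciferase reporter cells; Amount: one thousand reporter cells per well; Dosing: 20 µM single concentration, DMSO 1%; Benchmarks: high control tunicamycin 10 µg/mL final, low control DMSO vehicle only; Schedule: 6 h compound exposure at 37 °C, 5% CO2; Evaluation: percent activation relative to tunicamycin reference.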
L major viab: inhibitors of Leishmania major promastigote growth; Leishmania major promastigotes, resazurin fluorescence viability; inhibition, % at 10 µM; AID 1063; actives 9% (n = 200,000); in the data active means inhibition above about 50%;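 further: promastigotes grown with compound for 44 hours at 28 °C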
UPR CHOP act: apoptotic UPR (CHOP) activation. AID 449763. actives 0.34% (n = 330,000). CHO-CHOP luciferase reporter, luminescence; percent of tunicamycin response over DMSO baseline. activation, % at 10 µM;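 active means at 10 µM dose, activation of 40% or more, normalized to positive control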;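 further: 100% = tunicamycin at 10 µg/mL and 0% = DMSO alone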
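Dosing – one dose, 10 µM in 0.5% DMSO · System – CHO-CHOP cells, stable luciferase reporter of PERK-eIF2a-CHOP signalling · Input – 500 cells/well · Control set – tunicamycin 10 µg/mL final as positive, DMSO-only wells as negative · Timing – 6 h compound treatment, 37 °C · Measure – % activation vs tunicamycin · Technique – luminescence read with Steady-Glo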
T cruzi repl: T. cruzi replication inhibition; T. cruzi beta-gal in NIH3T3, luminescence, 90 h; inhibition, % (no concentration beside the values); actives 1.4% (n = 300,000);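 active means mean inhibition across valid replicates above about 55%, limit read from the data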;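 further: signal also drops with host cell toxicity which is not excluded here; 0% = plate median of DMSO wells and 100% = zero luminescence signal; higher percent means less beta-gal luminescence so fewer parasites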
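System: NIH/3T3 fibroblasts plus reporter T. cruzi. Medium: DMEM plus 2% FBS. Probe or stimulus: 5000 reporter trypomastigotes per well. Compound: single 50 nL compound addition per well in DMSO. Incubation: co-culture of at least 90 h after 3 h attachment. Detection: GalScreen β-gal luminescence, detergent lysis, 60 min. Evaluation: parasite load inhibition, %.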
Dynein transport: blocks dynein driven cargo transport along microtubules. actives 0.47% (n = 220,000). z-score, hits read low. 3617.4 mouse cells, GR-EGFP nuclear translocation imaging; test concentration mostly 20 µM; stimulated with dexamethasone, 1 µM; hits give low values;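 active means plate z-score of nuclear minus cytoplasmic receptor signal below a set negative limit, without overly bright fluorescence or cell loss, cut at about -3.5 in these data, passing the limit was not always enough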;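 further: z-score of nuclear minus cytoplasmic ring GR-EGFP intensity difference per well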
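medium = tetracycline-free induction medium containing charcoal-stripped FBS | also added = 1.0 µM final dexamethasone stimulus | schedule = 48 h induction, 1 h compound, 30 min dex at 37 °C | technique = fixed, Hoechst-stained cells imaged at 10x for EGFP | measure = GR-EGFP nuclear translocation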
* = called active by the depositor; ? = inconclusive; . = no result given. This excerpt belongs to a sample that is enriched for hits.

SMILES | CHOP inh | UPR XBP1 act | L major viab | UPR CHOP act | T cruzi repl | Dynein transport
c1ccc2sc(Sc3ncnc4sccc34)nc2c1 | 65 | -3 | 69* | 12 | 39 | -1.8
CC(=O)N1CCc2cc(S(=O)(=O)NCC(=O)NCc3ccc(F)cc3)ccc21 | . | -4 | . | 1 | -11 | .
COc1ccc(OC)c(/C=C/c2ccc3cccc(O)c3n2)c1 | . | 22 | . | 26 | 61* | .
O=c1/c(=C\c2ccc(O)cc2)sc2nc(-c3ccccc3)c(-c3ccccc3)n12 | 91* | 0 | . | 3 | 30 | 3.5
Cc1ccc(C)c(S(=O)(=O)N2CCN(C(=O)CSC(=S)N3CCCC3)CC2)c1 | . | -1 | . | 0 | 8 | .
COc1cnc(-c2ccccn2)nc1N(C)C | 51 | 1 | 100* | -3 | 48 | -0.1
C/C(=N/NC(=O)c1cccc(N2CCCC2=O)c1)c1ccncc1 | -22 | -1 | -4 | 3 | -1 | -0.33
COc1ccc(Cn2ccnc2)cc1Br | 5 | -2 | 71* | -2 | 20 | 2.3
OCCC1CN(C2CCN(c3ccccc3)CC2)CCN1Cc1ccc(F)c(F)c1 (configuration not stated) | 34 | -1 | 93* | 0 | 12 | 0.092
CC(=O)c1cccc([N+](=O)[O-])c1 | . | -3 | . | -1 | . | .
Fc1cc(NC(=S)NCc2ccc(CNC(=S)Nc3ccc(Cl)c(F)c3)cc2)ccc1Cl | 84* | -1 | . | 6 | 46 | 0.63
CN1CCN(S(=O)(=O)c2ccc(NC(=O)COc3ccccc3)cc2)CC1 | 9 | -3 | -1 | -1 | -42 | -0.11
CC(NC(=O)Nc1nnc(C(F)(F)F)s1)(C(F)(F)F)C(F)(F)F | 89* | 0 | 43 | 8 | 45 | -0.68
Cc1cccc(C(=O)NC(C(=O)Nc2nc(-c3ccccn3)cs2)C(C)C)c1 (configuration not stated) | 34 | -2 | 98* | -1 | 82* | 1.8
Cc1nc2ccc(NS(=O)(=O)c3ccc(Br)cc3)cc2s1 | . | -1 | . | -1 | . | .
COc1ccc(NC(=O)CCCNC(=O)Cn2cnc3sc4c(c3c2=O)CCCC4)c(OC)c1 | . | -1 | . | -1 | 15 | .
CC(CCc1ccccc1)NC(=O)COC(=O)c1cccnc1Cl (configuration not stated) | . | -1 | . | 0 | . | .
O=C(CCCSc1nc2ccccc2[nH]1)N1CCN(c2ccc([N+](=O)[O-])cc2)CC1 | 73* | -2 | 7 | 3 | 30 | -0.35
CCOC(=O)C1(CC)NC(c2ccc(OC)cc2OC)C2C(=O)N(C)C(=O)C21 (configuration not stated) | 17 | 1 | 0 | 0 | -11 | -0.54
CC(=O)c1c(C)[nH]c(C(=O)Nc2nc(-c3ccc(-c4ccccc4)cc3)cs2)c1C | 34 | 7 | 97* | 14 | 69* | 1.3
CC(=O)c1ccc(NC(=O)Cc2ccsc2)cc1 | . | 2 | . | 4 | -7 | .
O=C1c2ccccc2C(=O)N1SC1CCCCC1 | 72* | -7 | -1 | -5 | -6 | -1.2
N#C/C(=C(/O)c1ccc(Cl)c([N+](=O)[O-])c1)c1nc2ccccc2[nH]1 | 13 | 6 | . | 2 | 7 | 0.86
CCCn1c(CNc2ccccc2O)nc2ccccc21 | -20 | 2 | 82* | 1 | -19 | 0.49
C[C@@H]1CN(C2CCN(Cc3nc(C(c4ccccc4)c4ccccc4)no3)CC2)C[C@H](C)O1 | -1 | -1 | 85* | -2 | 26 | -0.28
SMILES | CHOP inh | UPR XBP1 act | L major viab | UPR CHOP act | T cruzi repl | Dynein transport
CC(C)(C)c1ccc(C(=O)Nc2nnc(Cc3c[nH]c4ccccc34)s2)cc1 | 75* | 0 | -5 | 3 | 28 | 0.54
O=C(CCSc1ccccc1)Nc1ccc(OCc2ccccc2)cc1 | 75* | 4 | -4 | 0 | 17 | 0.13
COc1ccc(CCN2CCCn3c2nc2c3c(=O)[nH]c(=O)n2C)cc1OC | . | -1 | . | -1 | -13 | .
COC(=O)c1c(C)[nH]c(C)c1-c1ccc(C)cc1 | 12 | -3 | 94* | -4 | 21 | -1.4
Cc1c(Br)cc(C(=O)NCCCN2CCOCC2)c(C)c1C | -29 | -1 | 61* | -1 | 6 | -1.2
CCN1CCN(CC2CC3C=CC2C3)CC1 (configuration not stated) | -7 | -2 | 12 | 0 | 12 | -0.22
CN(C)CCCNC(=O)c1cc2sc3ccccc3c2s1 | -26 | 1 | 92* | 0 | ? | -0.49
C=C(C)CNC(=S)N/N=C/C1=CCC2CC1C2(C)C (configuration not stated) | 84* | -5 | 100* | -1 | 7 | -1.5
O=C(NCCCNc1ccc([N+](=O)[O-])cc1)C(F)(F)F | 9 | -2 | -6 | 1 | -13 | -0.76
O=C(CS(=O)(=O)c1ccccc1)Nc1ccc(Cl)cn1 | . | -4 | . | 3 | -9 | .
COCC(=O)N1CCN(c2cccc(C(F)(F)F)c2)CC1 | -4 | 6 | -4 | 1 | -10 | 1.6
O=C(Nc1ccc(N2CCN(C(=O)c3cccs3)CC2)cc1)c1ccc(F)cc1 | . | -2 | . | 2 | 19 | .
COc1cc(/C=C(\C#N)C(=O)c2ccc(O)c(O)c2)cc(I)c1O | 86* | -6 | . | 0 | . | .
O=C(NCc1ccc(Cl)cc1)c1ccc(OCC2CCCO2)cc1 (configuration not stated) | 2 | 1 | 44 | 0 | -14 | 0.064
CCn1cc(C(=O)Nc2cccc(NC(C)=O)c2)c2cc(OC)c(OC)cc2c1=O | 10 | 2 | 3 | -3 | -7 | -0.97
Cc1nc2ccccc2c(N)c1C(=O)/C=C/c1ccccc1 | . | -1 | . | 0 | 52 | .
COc1ccccc1NC(=O)COc1ccc(Br)cc1CNC1CCCC1 | 2 | 2 | 94* | 1 | 45 | 0.27
OC(COCc1ccccc1)Cn1cnc2ccccc21 (configuration not stated) | 0 | 0 | -5 | -1 | -3 | -0.79
Cc1c(Cl)ccc2c(C(=O)NCCN3CCCCC3)cc(-c3ccccn3)nc12 | 22 | 4 | 79* | 0 | -7 | 0.13
COc1ccc(C2C(C(=O)O)CCC(=O)N2c2ccc(C)cc2)cc1OC (configuration not stated) | 21 | -4 | . | -2 | 2 | -0.19
CCOC(=O)C1(Cc2ccc(Cl)cc2)CCN(Cc2nccn2CC)CC1 | 8 | -1 | 79* | 0 | 6 | -0.64
CCn1c(COc2ccc(Cl)cc2)nnc1SCc1ccc(C#N)cc1 | 39 | -5 | 51* | 6 | 13 | 0.076
CCOc1ccc(CN2CCN(Cc3nc4c(s3)CCCC4)CC2CCO)cc1 (configuration not stated) | 25 | 0 | 11 | -1 | 57* | 0.83
